One may read the IC50 as the concentration needed to halve the response being measured.

Active and inactive are the calls of the source. The rule behind the calls is not given here.

Our source for the IC50 and Activity values is ChEMBL document CHEMBL1649334, “Trypanocidal activity of aziridinyl nitrobenzamide prodrugs” (Antimicrob Agents Chemother, 2010).

For assay [1], the system named is Trypanosoma brucei. Nature of the assay: Antitrypanosomal activity against Trypanosoma brucei BSF overexpressing NTR gene assessed as growth inhibition after 3 days by Alamar blue assay. The assay is classed as functional, organism-based. Particulars: 72 h. An outline of the steps:
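Bloodstream-form 2T1 parasites overexpressing TbNTR, kept in hygromycin, seeded at 1×10^3 ml⁻¹ in modified Iscove's medium with graded compound. Tetracycline 1 μg ml⁻¹ added for induction where appropriate. 3 days at 37°C, 5% CO2, then Alamar Blue for 16 h; fluorescence at ex 530/em 585 nm. IC50 calculated; means of 4 experiments ± SD.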
(The colour change of resazurin is a common sign of viable cells or microbes.)

For another assay, the system named is Trypanosoma cruzi. Nature of the assay: Antitrypanosomal activity against Trypanosoma cruzi clone Cl-Brener infected in african green monkey Vero cells assessed as growth inhibition after 3 days by luciferase reporter gene assay. The assay is classed as functional, organism-based. As to conditions: 72 h. An outline of the steps:
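Vero cells seeded at 1.5×10^4 ml⁻¹, allowed to adhere 6 h, then infected overnight with 10,000 luciferase-expressing Cl-Brener trypomastigotes per well. After two washes to remove free parasites, drug-containing medium was added for 3 days at 37°C, 5% CO2. Cells were lysed and luciferase light output read; IC50 calculated.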
In general terms: In a reporter assay the amount or activity of a reporter protein is the signal.

The next assay deals with Vero. Put plainly: Cytotoxicity against african green monkey Vero cells after 6 days by Alamar blue assay. Particulars: Chlorocebus sabaeus, 144 h. The assay is classed as cell-based. An outline of the steps: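 Vero cells seeded at 1×10^4 ml⁻¹ in RPMI 1640 with 10% FCS containing graded compound (up to 250 μM). 6 days at 37°C, 5% CO2, then Alamar Blue for 8 h; fluorescence read and IC50 derived.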

Assay [2] has as its system Trypanosoma brucei. Put plainly: Activity of Trypanosoma brucei NTR expressed in Escherichia coli assessed as enzyme-mediated compound reduction by reverse phase HPLC. The method in brief:
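Recombinant His-tagged TbNTR purified from E. coli (Ni-NTA). Substrate 100 μM with 200 μM NADH, 3 mM glucose, 1 U glucose dehydrogenase in 50 mM NaH2PO4 pH 7.5 at 37°C; started with 50 μg enzyme. Aliquots at 20–600 s quenched in ice-cold methanol. Substrate loss followed by reversed-phase HPLC (4–56% acetonitrile, 254/340/450 nm), quantified against a nifurtimox standard.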

The next assay concerns V79. Nature of the assay: Cytotoxicity against chinese hamster V79 cells after 6 days by Alamar blue assay. The assay is classed as cell-based. As to conditions: Cricetulus griseus, V79, 144 h.

For `NC(=O)c1cc([N+](=O)[O-])cc([N+](=O)[O-])c1N1CC1`, the figures for the IC50 in the assay with Trypanosoma brucei [1] and in the assay on Trypanosoma cruzi were more than 10 µM and more than 10000 nM, respectively.
For `O=[N+]([O-])c1cc(NCC(O)CO)c(N2CC2)c([N+](=O)[O-])c1` (centres undefined) the same measures were more than 6.4 µM and more than 10000 nM.
Take `CS(=O)(=O)c1cc([N+](=O)[O-])c(N2CC2)cc1C(N)=O`: the figures for the IC50 in the assay on Trypanosoma brucei [1] and in the assay with Trypanosoma cruzi were more than 10 µM and more than 10000 nM, respectively.
Turning to `O=C(NCCN1CCOCC1)c1cc(N2CC2)c([N+](=O)[O-])cc1[N+](=O)[O-]`, the IC50 with Trypanosoma brucei [1] is 0.89 µM; in the assay with Vero it was more than 250 µM; in the assay on Trypanosoma cruzi it was 1590 nM; with V79, 624 µM. In addition, the outcome with Trypanosoma brucei [2] was Active.
The like results for `COC(=O)CCNC(=O)c1cc(N2CC2)c([N+](=O)[O-])cc1[N+](=O)[O-]` were, in that order, 1.45 µM, more than 250 µM, 690 nM, 634 µM and “Active”.
With `O=C(NCCN1CCOCC1)c1cc([N+](=O)[O-])cc([N+](=O)[O-])c1N1CC1`, the IC50 with Trypanosoma brucei [1] was more than 10 µM; in the assay on Trypanosoma cruzi it was more than 10000 nM.
For `CS(=O)(=O)c1cc([N+](=O)[O-])c(N2CC2)cc1NCC(O)CO` (centres undefined) the same measures were more than 10 µM and more than 10000 nM.
With `NC(=O)c1ccc([N+](=O)[O-])c(N2CC2)c1`, the IC50 in the assay with Trypanosoma brucei [1] is more than 10 µM; in the assay with Trypanosoma cruzi it was more than 10000 nM.
Regarding `CC1CS(=O)(=O)CCN1/N=C/c1ccc([N+](=O)[O-])o1` (centres undefined) [NIFURTIMOX], the IC50 is 64.1 µM with Vero, 240 nM in the assay on Trypanosoma cruzi and 35 µM in the assay on V79.
As for `NC(=O)c1cc(N2CC2)c([N+](=O)[O-])cc1[N+](=O)[O-]` [TRETAZICAR], the 50% inhibitory concentration (IC50) is more than 250 µM in the assay with Vero, 570 nM with Trypanosoma cruzi and 543 µM in the assay on V79. Further, in the assay with Trypanosoma brucei [2], the result was Active.
